According to publication PMC10951978 (RSC Advances, 2024):
Like-named read-outs stand apart in the source and are kept apart here.

Tests used:
K562 = assay: CCK8 antiproliferative assay, K562; assay type: cell-based, human; conditions: read-out: Antiproliferative activity (IC50/μM) K562
KU812 = assay: CCK8 antiproliferative assay, KU812; assay type: cell-based, human; conditions: read-out: Antiproliferative activity (IC50/μM) KU812
MV411 = assay: CCK8 antiproliferative assay, MV411; assay type: cell-based, human; conditions: read-out: Antiproliferative activity (IC50/μM) MV411; MV411, CCK8, 48 h, means ± SD, n = 3
Kasumi-1 = assay: CCK8 antiproliferative assay, Kasumi-1; assay type: cell-based, human; conditions: read-out: Antiproliferative activity (IC50/μM) Kasumi-1; Kasumi-1, CCK8, 48 h, means ± SD, n = 3
CCRF-CEM = assay: CCK8 antiproliferative assay, CCRF-CEM; assay type: cell-based, human; conditions: read-out: Antiproliferative activity (IC50/μM) CCRF-CEM, CCK8, 48 h, means ± SD, n = 3
HDAC10 = target: T1, HDAC10 (Homo sapiens, UniProt Q969S8); assay: HDAC isoform inhibitory activity; assay type: biochemical
T1 sequence (Q969S8 1-669): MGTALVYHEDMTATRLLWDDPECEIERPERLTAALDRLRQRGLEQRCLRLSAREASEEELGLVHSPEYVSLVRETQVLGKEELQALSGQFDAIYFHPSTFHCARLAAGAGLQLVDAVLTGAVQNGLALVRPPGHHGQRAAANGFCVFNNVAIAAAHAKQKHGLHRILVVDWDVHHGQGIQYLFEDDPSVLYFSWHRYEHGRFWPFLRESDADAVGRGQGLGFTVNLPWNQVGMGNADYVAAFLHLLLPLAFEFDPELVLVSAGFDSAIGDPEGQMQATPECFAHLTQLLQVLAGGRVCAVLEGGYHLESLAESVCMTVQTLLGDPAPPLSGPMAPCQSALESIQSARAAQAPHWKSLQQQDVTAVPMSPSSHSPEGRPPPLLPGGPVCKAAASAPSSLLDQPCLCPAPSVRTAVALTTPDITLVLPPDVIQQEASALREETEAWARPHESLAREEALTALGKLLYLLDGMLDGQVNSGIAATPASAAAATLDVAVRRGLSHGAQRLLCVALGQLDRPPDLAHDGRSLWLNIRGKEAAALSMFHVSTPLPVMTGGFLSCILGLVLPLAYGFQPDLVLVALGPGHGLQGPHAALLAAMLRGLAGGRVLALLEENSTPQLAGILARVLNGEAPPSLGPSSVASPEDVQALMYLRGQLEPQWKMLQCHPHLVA

HDAC1 = HDAC1 (Homo sapiens, UniProt Q13547); assay: HDAC isoform inhibitory activity; assay type: biochemical
HDAC3 = HDAC3 (Homo sapiens, UniProt O15379); assay: HDAC isoform inhibitory activity; assay type: biochemical
MV411 cells = assay: Annexin V-FITC/PI apoptosis assay by flow cytometry; assay type: cell-based, human; conditions: 48 hours
In short: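 MV411 cells seeded at 5 × 10^5 per well and held 24 h at 37 °C, 5% CO2. Test compound was then added at 0, 0.25, 0.5 and 1.0 μM for a further 48 h. Cells were harvested, washed in annexin-binding buffer, stained with annexin V-FITC and PI for 15 min at 37 °C, and analysed by flow cytometry.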

HDAC2 = HDAC2 (Homo sapiens, UniProt Q92769); assay: HDAC isoform inhibitory activity; assay type: biochemical
acetylated H3 = assay: Western blotting of H3 and acetylated H3; assay type: cell-based, human; conditions: MV411, 0.25, 0.5 and 1.0 μM, 48 hours
[1] = K562, CCK8, 48 h, means ± SD, n = 3
[2] = KU812, CCK8, 48 h, means ± SD, n = 3

Chain of HDAC1 (Q13547 whole entry, canonical isoform): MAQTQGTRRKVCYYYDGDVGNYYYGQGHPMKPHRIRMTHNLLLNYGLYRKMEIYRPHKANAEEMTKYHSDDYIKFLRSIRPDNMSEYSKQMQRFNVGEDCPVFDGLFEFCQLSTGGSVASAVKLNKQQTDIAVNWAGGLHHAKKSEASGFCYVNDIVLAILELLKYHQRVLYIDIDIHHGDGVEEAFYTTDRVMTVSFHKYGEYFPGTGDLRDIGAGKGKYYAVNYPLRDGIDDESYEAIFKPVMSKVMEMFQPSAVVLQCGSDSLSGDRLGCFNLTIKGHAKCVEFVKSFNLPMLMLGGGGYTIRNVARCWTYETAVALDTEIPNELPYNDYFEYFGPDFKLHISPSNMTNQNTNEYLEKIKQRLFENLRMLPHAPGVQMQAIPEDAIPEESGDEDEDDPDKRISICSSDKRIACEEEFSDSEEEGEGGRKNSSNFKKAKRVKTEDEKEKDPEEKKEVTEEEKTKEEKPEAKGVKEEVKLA
Chain of HDAC3 (O15379 whole entry, canonical isoform): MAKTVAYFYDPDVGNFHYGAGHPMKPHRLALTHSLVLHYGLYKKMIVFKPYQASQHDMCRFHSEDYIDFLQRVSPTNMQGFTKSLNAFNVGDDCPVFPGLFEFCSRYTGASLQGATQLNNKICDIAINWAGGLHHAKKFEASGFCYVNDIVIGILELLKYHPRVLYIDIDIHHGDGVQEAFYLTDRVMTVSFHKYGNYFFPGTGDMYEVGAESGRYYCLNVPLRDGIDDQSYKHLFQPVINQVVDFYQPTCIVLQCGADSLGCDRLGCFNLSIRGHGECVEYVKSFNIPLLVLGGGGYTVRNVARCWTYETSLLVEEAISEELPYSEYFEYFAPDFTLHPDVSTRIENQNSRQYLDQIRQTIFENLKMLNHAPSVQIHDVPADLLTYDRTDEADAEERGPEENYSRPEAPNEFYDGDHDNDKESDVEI
Chain of HDAC3 (Q9Y618 395-489 partner limits assumed): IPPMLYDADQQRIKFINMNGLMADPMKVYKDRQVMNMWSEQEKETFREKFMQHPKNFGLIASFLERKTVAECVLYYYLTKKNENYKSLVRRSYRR
Chain of HDAC2 (Q92769 whole entry, canonical isoform): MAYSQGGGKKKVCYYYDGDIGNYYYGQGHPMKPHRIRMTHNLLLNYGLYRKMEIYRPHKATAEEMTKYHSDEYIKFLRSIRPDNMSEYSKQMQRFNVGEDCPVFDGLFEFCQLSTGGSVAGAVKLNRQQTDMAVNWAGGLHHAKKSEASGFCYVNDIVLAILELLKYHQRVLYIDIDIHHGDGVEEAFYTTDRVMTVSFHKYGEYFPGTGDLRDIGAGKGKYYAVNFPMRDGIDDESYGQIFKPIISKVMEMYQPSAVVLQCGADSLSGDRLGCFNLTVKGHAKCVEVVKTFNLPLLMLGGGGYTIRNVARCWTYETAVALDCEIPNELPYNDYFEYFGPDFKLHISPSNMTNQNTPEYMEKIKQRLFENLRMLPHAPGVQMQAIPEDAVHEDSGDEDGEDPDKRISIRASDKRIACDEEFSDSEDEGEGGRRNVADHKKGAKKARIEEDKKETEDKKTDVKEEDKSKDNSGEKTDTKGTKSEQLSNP

## COc1cc(C[C@H]2C(=O)OC[C@@H]2Cc2ccc(OC)c(OC)c2)ccc1O [Arctigenin, reference compound]
K562; Homo sapiens, K562, 48 h
  IC50: 24.2 ± 3.12 µM
KU812; Homo sapiens, KU812, 48 h
  IC50: > 30 µM
MV411
  IC50: 4.27 ± 1.68 µM

## COc1ccc(C[C@H]2COC(=O)[C@@H]2Cc2ccc(OCC(=O)NCCCCC(=O)Nc3ccccc3N)c(OC)c2)cc1OC [B4, N-(2-Aminophenyl)-5-(2-(4-(((3R,4R)-4-(3,4-dimethoxybenzyl)-2-oxotetrahydrofuran-3-yl)methyl)-2-methoxyphenoxy)acetamido)pentanamide]
K562; Homo sapiens, K562, 48 h
  IC50: > 5 µM
KU812; Homo sapiens, KU812, 48 h
  IC50: > 5 µM

## 4-(4-(((3R,4R)-4-(3,4-Dimethoxybenzyl)-2-oxotetrahydrofuran-3-yl)methyl)-2-methoxyphenoxy)-N-hydroxypentanamide [A1]
Kasumi-1
  IC50: > 5 µM
K562; [1]
  IC50: > 5 µM
CCRF-CEM
  IC50: > 5 µM
KU812; [2]
  IC50: > 5 µM
MV411
  IC50: > 5 µM

## COc1ccc(C[C@H]2COC(=O)[C@@H]2Cc2ccc(OCC(=O)NCCC(=O)Nc3ccccc3N)c(OC)c2)cc1OC [B2, N-(2-Aminophenyl)-3-(2-(4-(((3R,4R)-4-(3,4-dimethoxybenzyl)-2-oxotetrahydrofuran-3-yl)methyl)-2-methoxyphenoxy)acetamido)propanamide]
K562; Homo sapiens, K562, 48 h
  IC50: > 5 µM
KU812; Homo sapiens, KU812, 48 h
  IC50: > 5 µM

## COc1ccc(C[C@H]2COC(=O)[C@@H]2Cc2ccc(OCC(=O)Nc3ccc(C(=O)Nc4ccccc4N)cc3)c(OC)c2)cc1OC [B7, N-(2-Aminophenyl)-4-(2-(4-(((3R,4R)-4-(3,4-dimethoxybenzyl)-2-oxotetrahydrofuran-3-yl)methyl)-2-methoxyphenoxy)acetamido)benzamide]
HDAC10
  IC50: 1.75 µM
HDAC1
  IC50: 0.261 µM
HDAC3
  IC50: 0.299 µM
MV411 cells; MV411, 0.5 μM
  overall proportion of apoptotic cells (Q1-UR + Q1-LR): 37.90%
MV411 cells; MV411, 1.0 μM
  overall proportion of apoptotic cells (Q1-UR + Q1-LR): 77.00%
MV411 cells; MV411, lowest concentration (printed 0.25 μM and 0.1 μM)
  overall proportion of apoptotic cells (Q1-UR + Q1-LR): 21.84%
HDAC2
  IC50: 0.131 µM
K562; Homo sapiens, K562, 48 h
  IC50: 1.96 ± 0.19 µM
KU812; Homo sapiens, KU812, 48 h
  IC50: 2.09 ± 0.31 µM
Acetylated H3
  level of acetylated H3 (western blot): significantly increased the level of acetylated H3

## COc1ccc(C[C@H]2COC(=O)[C@@H]2Cc2ccc(OCC(=O)N3CCC(C(=O)NO)CC3)c(OC)c2)cc1OC [A8, 1-(2-(4-(((3R,4R)-4-(3,4-Dimethoxybenzyl)-2-oxotetrahydrofuran-3-yl)methyl)-2-methoxyphenoxy)acetyl)-N-hydroxypiperidine-4-carboxamide]
K562; Homo sapiens, K562, 48 h
  IC50: > 5 µM
KU812; Homo sapiens, KU812, 48 h
  IC50: > 5 µM

## 4-(2-(4-(((3R,4R)-4-(3,4-Dimethoxybenzyl)-2-oxotetrahydrofuran-3-yl)methyl)-2-methoxyphenoxy)acetamido)-N-hydroxybenzamide [B6]
Kasumi-1
  IC50: > 5 µM
K562; [1]
  IC50: > 5 µM
CCRF-CEM
  IC50: > 5 µM
KU812; [2]
  IC50: > 5 µM
MV411
  IC50: > 5 µM

## COc1ccc(C[C@H]2COC(=O)[C@@H]2Cc2ccc(OCC(=O)NCC(=O)Nc3ccccc3N)c(OC)c2)cc1OC [B1, N-(2-Aminophenyl)-2-(2-(4-(((3R,4R)-4-(3,4-dimethoxybenzyl)-2-oxotetrahydrofuran-3-yl)methyl)-2-methoxyphenoxy)acetamido)acetamide]
K562; Homo sapiens, K562, 48 h
  IC50: > 5 µM
KU812; Homo sapiens, KU812, 48 h
  IC50: > 5 µM

## COc1ccc(C[C@H]2COC(=O)[C@@H]2Cc2ccc(OCc3cn(CC(=O)Nc4ccccc4N)nn3)c(OC)c2)cc1OC [B8, N-(2-Aminophenyl)-2-(4-((4-(((3R,4R)-4-(3,4-dimethoxybenzyl)-2-oxotetrahydrofuran-3-yl)methyl)-2-methoxyphenoxy)methyl)-1H-1,2,3-triazol-1-yl)acetamide]
K562; Homo sapiens, K562, 48 h
  IC50: > 5 µM
KU812; Homo sapiens, KU812, 48 h
  IC50: > 5 µM

## N-(2-Aminophenyl)-5-(2-(4-(((3R,4R)-4-(3,4-dimethoxybenzyl)-2-oxotetrahydrofuran-3-yl)methyl)-2-methoxyphenoxy)acetamido)pentanamide [B5]
Kasumi-1
  IC50: > 5 µM
K562; [1]
  IC50: > 5 µM
CCRF-CEM
  IC50: > 5 µM
KU812; [2]
  IC50: > 5 µM
MV411
  IC50: > 5 µM

## COc1ccc(C[C@H]2COC(=O)[C@@H]2Cc2ccc(OCCCCCC(=O)NO)c(OC)c2)cc1OC [A3, 6-(4-(((3R,4R)-4-(3,4-Dimethoxybenzyl)-2-oxotetrahydrofuran-3-yl)methyl)-2-methoxyphenoxy)-N-hydroxyhexanamide]
K562; Homo sapiens, K562, 48 h
  IC50: 2.12 ± 0.12 µM
KU812; Homo sapiens, KU812, 48 h
  IC50: 3.88 ± 1.06 µM

## COc1ccc(C[C@H]2COC(=O)[C@@H]2Cc2ccc(OCCCCC(=O)NO)c(OC)c2)cc1OC [A2, 5-(4-(((3R,4R)-4-(3,4-Dimethoxybenzyl)-2-oxotetrahydrofuran-3-yl)methyl)-2-methoxyphenoxy)-N-hydroxypentanamide]
K562; Homo sapiens, K562, 48 h
  IC50: > 5 µM
KU812; Homo sapiens, KU812, 48 h
  IC50: > 5 µM

## Nc1cc(F)ccc1NC(=O)c1ccc(CNC(=O)/C=C/c2cccnc2)cc1 [Tucidinostat, tucidinostat, reference compound]
K562; Homo sapiens, K562, 48 h
  IC50: 2.68 ± 0.65 µM
KU812; Homo sapiens, KU812, 48 h
  IC50: 4.26 ± 0.48 µM

## COc1ccc(C[C@H]2COC(=O)[C@@H]2Cc2ccc(OCCCCCCC(=O)NO)c(OC)c2)cc1OC [A4, 7-(4-(((3R,4R)-4-(3,4-Dimethoxybenzyl)-2-oxotetrahydrofuran-3-yl)methyl)-2-methoxyphenoxy)-N-hydroxyheptanamide]
K562; Homo sapiens, K562, 48 h
  IC50: 1.19 ± 0.25 µM
KU812; Homo sapiens, KU812, 48 h
  IC50: 1.41 ± 0.75 µM

## COc1ccc(C[C@H]2COC(=O)[C@@H]2Cc2ccc(OCc3cn(CC(=O)NO)nn3)c(OC)c2)cc1OC [A10, 2-(4-((4-(((3R,4R)-4-(3,4-Dimethoxybenzyl)-2-oxotetrahydrofuran-3-yl)methyl)-2-methoxyphenoxy)methyl)-1H-1,2,3-triazol-1-yl)-N-hydroxyacetamide]
K562; Homo sapiens, K562, 48 h
  IC50: > 5 µM
KU812; Homo sapiens, KU812, 48 h
  IC50: > 5 µM
